Measurements published in ChEMBL document CHEMBL1133135, “Grignard-mediated synthesis and preliminary biological evaluation of novel 3-substituted farnesyl diphosphate analogues” (Bioorg Med Chem Lett, 2000).

What follows are molecules tested against Protein farnesyltransferase (Homo sapiens, UniProt P49354+P49356) (assay: Inhibitory activity against recombinant mammalian protein Farnesyltransferase expressed in baculovirus).
Procedure, shortened: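 Recombinant mammalian FTase, baculovirus-expressed and purified, assayed continuously by fluorescence with dansyl-GCVLS-OH as peptide cosubstrate and the FPP analogue as isoprenoid. IC50 is taken from the decrease in activity with rising analogue concentration. Analogue concentrations were verified by phosphate analysis.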

Structure (SMILES)	IC50 [nM]
C=CC/C(=C\COP(=O)(O)OP(=O)(O)O)CC/C=C(\C)CCC=C(C)C	119
CCC(C)/C(=C\COP(=O)(O)OP(=O)(O)O)CC/C=C(\C)CCC=C(C)C (stereo not drawn)	102
CC(C)=CCC/C(C)=C/CC/C(=C/COP(=O)(O)OP(=O)(O)O)C(C)C	35
CCC/C(=C\COP(=O)(O)OP(=O)(O)O)CC/C=C(\C)CCC=C(C)C	453

The next lines start with the values.

IC50 [nM]	Structure (SMILES)
10100	CC(C)=CCC/C(C)=C/CC/C(=C/COP(=O)(O)OP(=O)(O)O)c1ccc(F)cc1
18	C=C(C)/C(=C\COP(=O)(O)OP(=O)(O)O)CC/C=C(\C)CCC=C(C)C
6600	CC(C)=CCC/C(C)=C/CC/C(=C/COP(=O)(O)OP(=O)(O)O)CC(C)(C)C
290	CC(C)=CCC/C(C)=C/CC/C(=C/COP(=O)(O)OP(=O)(O)O)CC(C)C
